Results from ChEMBL document CHEMBL3352233, “N-[6-(4-butanoyl-5-methyl-1H-pyrazol-1-yl)pyridazin-3-yl]-5-chloro-1-[2-(4-methylpiperazin-1-yl)-2-oxoethyl]-1H-indole-3-carboxamide (SAR216471), a novel intravenous and oral, reversible, and directly acting P2Y12 antagonist” (J Med Chem, 2014).

Tests used:
[1] = Metabolic stability in human liver microsomes assessed as compound metabolism after 20 mins incubation in presence of 1 mM NADPH; format: ADME; settings: liver microsomes, read-out: Drug metabolism
In short: (§1)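 Hepatic microsomal fractions are incubated with compound for 20 min with 1 mM NADPH. Result is reported as % metabolized, i.e. 100 minus % unchanged compound.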

[2] = Metabolic stability in rat liver microsomes assessed as compound metabolism after 20 mins incubation in presence of 1 mM NADPH; format: ADME; settings: liver microsomes, read-out: Drug metabolism; in short: as §1
Rattus norvegicus [3] = test: Ex vivo inhibition of platelet aggregation in Sprague-Dawley rat at 10 mg/kg, po after 2 hrs; format: functional; settings: Rattus norvegicus, Sprague-Dawley, po, 2 h
In short: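 Male Sprague−Dawley rats (250−300 g), 6 per batch, are dosed by stomach tube at 10 mL/kg of a 1 mg/mL solution in 5% glucose water containing 5% Cremophor and 3% glycofurol. At 2 h, aortic blood is drawn into 3.8% citrate (1:9) under pentobarbital. PRP is prepared at 300g for 5 min. ADP aggregation is read as the 6-min absorbance AUC and expressed as % inhibition.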

[4] = Solubility in water at pH 4.9; format: physicochemical
P2Y purinoceptor 12 = P2Y purinoceptor 12 (Homo sapiens, UniProt Q9H244); test: Displacement of [33P]2MeS-ADP from P2Y12 receptor (unknown origin) transfected in CHO cells after 30 mins by scintillation counting analysis; format: cell-based
In short: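 P2Y12-expressing CHO cells (35 × 10³/sample) in PBS with 1 mM EDTA and 0.2% BSA are exposed to compound for 30 min. [³³P]2-MeS-ADP (0.16 nM) is then added for 15 min at 20 °C, in triplicate. Filtration separates free from bound ligand, followed by scintillation counting. Nonspecific binding uses 1 mM unlabeled ADP. IC50 comes from a four-parameter logistic fit with asymptotes fixed at 0 and 100. n = 2.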

[5] = Permeability across human Caco2 cells; format: ADME, cell-based; settings: Caco-2, read-out: permeability
In short: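 Permeation is measured across a Caco2 cell monolayer and reported in 10⁻⁷ cm·s⁻¹.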

Rattus norvegicus [6] = test: Ex vivo inhibition of platelet aggregation in Sprague-Dawley rat at 10 mg/kg, po after 6 hrs; format: functional; settings: Rattus norvegicus, Sprague-Dawley, po, 6 h
In short: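 Time-course study in Sprague−Dawley rats after a 10 mg/kg oral dose in glucose/Cremophor/glycofurol vehicle. Aortic citrated blood is sampled at intervals over the hours after dosing. PRP is prepared at 300g for 5 min. ADP-induced aggregation is measured as the 6-min absorbance AUC and reported as % inhibition.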

[7] = Metabolic stability in mouse liver microsomes assessed as compound metabolism after 20 mins incubation in presence of 1 mM NADPH; format: ADME; settings: read-out: Drug metabolism
In short: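 Compound incubated with mouse hepatic microsomal fractions for 20 min with 1 mM NADPH. Read-out is % metabolism, meaning 100 minus % unchanged compound.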

Hepatocyte [8] = test: Intrinsic metabolic clearance in human hepatocytes measured per 10^6 cells after 24 hrs; format: ADME, cell-based
In short: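 Human hepatocytes incubated with compound for 24 h to measure in vitro metabolism. Clearance reported in mL·h⁻¹·(10⁶ hepatocytes)⁻¹.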

Hepatocyte [9] = test: Intrinsic metabolic clearance in human hepatocytes measured assessed as CYP3A4 contribution per 10^6 cells after 24 hrs; format: ADME, cell-based
Rattus norvegicus [10] = test: Ex vivo inhibition of platelet aggregation in po dosed Sprague-Dawley rat after 2 hrs; format: functional
In short: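 Oral gavage in male Sprague−Dawley rats (250−300 g, 6 per batch), vehicle 5% glucose water with 5% Cremophor and 3% glycofurol. Blood is collected 2 h after dosing from the abdominal aorta into 3.8% citrate under pentobarbital. PRP is prepared at 300g for 5 min. ADP-induced aggregation is quantified as the 6-min absorbance AUC, given as % inhibition.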

Rattus norvegicus [11] = test: Ex vivo inhibition of platelet aggregation in Sprague-Dawley rat at 1 mg/kg, iv after 30 mins; format: functional; settings: 0.5 h
In short: (§2)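 Male Sprague−Dawley rats (250−300 g) receive compound iv. At 30 min, under pentobarbital anesthesia, blood is taken from the abdominal aorta into 3.8% citrate (1:9). PRP is prepared at 300g for 5 min. ADP-induced aggregation is measured, using the area under the absorbance curve over 6 min, and expressed as % inhibition.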

Rattus norvegicus [12] = test: Ex vivo inhibition of platelet aggregation in Sprague-Dawley rat at 3 mg/kg, iv after 30 mins; format: functional; settings: 0.5 h; in short: as §2
Rattus norvegicus [13] = test: Ex vivo inhibition of platelet aggregation in Sprague-Dawley rat at 10 mg/kg, iv after 30 mins; format: functional; settings: 0.5 h; in short: as §2
Rattus norvegicus [14] = test: Toxicity in rat assessed as damaged organ at 30 mg/kg, po after 7 days; format: organism-based; design: dose 30 mg/kg, route oral; settings: in vivo, 168 h
In short: (§3)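 Rats are dosed daily for 7 days, orally (30 and 100 mg/kg) or iv (3 and 10 mg/kg). Target organs are examined for damage. Plasma AUC(0−24) is compared between day 1 and day 7.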

Rattus norvegicus [15] = test: Toxicity in rat assessed as damaged organ at 100 mg/kg, po after 7 days; format: organism-based; design: dose 100 mg/kg, route oral; settings: in vivo, 168 h; in short: as §3
Rattus norvegicus [16] = test: Toxicity in rat assessed as damaged organ at 3 mg/kg, iv after 7 days; format: organism-based; design: dose 3 mg/kg, route intravenous; settings: in vivo, 168 h; in short: as §3
Rattus norvegicus [17] = test: Toxicity in rat assessed as damaged organ at 10 mg/kg, iv after 7 days; format: organism-based; design: dose 10 mg/kg, route intravenous; settings: in vivo, 168 h; in short: as §3
Canis familiaris [18] = test: Toxicity in conscious telemetered mongrel dog assessed as hemodynamic effect at 100 mg/kg, po after 24 hrs; format: organism-based, Canis lupus familiaris; design: dose 100 mg/kg, route oral; settings: in vivo
Canis familiaris [19] = test: Toxicity in conscious telemetered mongrel dog assessed as electrocardiographic effect at 100 mg/kg, po after 24 hrs; format: organism-based, Canis lupus familiaris; design: dose 100 mg/kg, route oral; settings: in vivo
Canis familiaris [20] = test: Toxicity in conscious telemetered mongrel dog assessed as body temperature at 100 mg/kg, po after 24 hrs; format: organism-based, Canis lupus familiaris; design: dose 100 mg/kg, route oral; settings: in vivo
[21] = Plasma concentration in conscious telemetered mongrel dog at 100 mg/kg, po after 4 hrs; format: ADME, organism-based, Canis lupus familiaris; design: dose 100 mg/kg, route oral
Rattus norvegicus [22] = test: Ex vivo inhibition of platelet aggregation in Sprague-Dawley rat at 30 mg/kg, po after 2 hrs
Rattus norvegicus [23] = test: Ex vivo inhibition of platelet aggregation in Sprague-Dawley rat at 0.1 mg/kg, iv after 5 mins
Rattus norvegicus [24] = test: Ex vivo inhibition of platelet aggregation in Sprague-Dawley rat at 0.3 mg/kg, iv after 5 mins
Rattus norvegicus [25] = test: Ratio of AUC (0 to 24 hrs) in rat dosed as 7 day repeated administration to AUC (0 to 24 hrs) in rat administered as single dose; settings: in vivo
[26] = Solubility in water at final pH; format: physicochemical

Sequence of P2Y purinoceptor 12 (Q9H244 whole entry): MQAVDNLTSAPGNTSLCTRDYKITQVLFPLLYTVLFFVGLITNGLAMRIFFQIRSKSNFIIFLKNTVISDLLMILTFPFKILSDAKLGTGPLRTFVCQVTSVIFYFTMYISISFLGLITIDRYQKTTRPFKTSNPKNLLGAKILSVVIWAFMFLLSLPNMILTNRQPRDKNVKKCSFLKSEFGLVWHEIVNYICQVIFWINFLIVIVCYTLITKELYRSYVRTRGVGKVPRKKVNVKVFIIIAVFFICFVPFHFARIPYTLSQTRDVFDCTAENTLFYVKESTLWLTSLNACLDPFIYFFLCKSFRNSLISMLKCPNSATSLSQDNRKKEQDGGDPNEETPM

metabolised at 20 min [1] [%]	metabolised at 20 min [2] [%]	IC50 (P2Y purinoceptor 12) [nM]	Papp [5] [×10⁻⁶ cm/s]	SMILES	inhibition in vivo at 10 mg/kg (Rattus norvegicus [3]) [%]	inhibition in vivo at 10 mg/kg (Rattus norvegicus [6]) [%]	inhibition in vivo at 1 mg/kg (Rattus norvegicus [11]) [%]	inhibition in vivo at 3 mg/kg (Rattus norvegicus [12]) [%]	inhibition in vivo at 10 mg/kg (Rattus norvegicus [13]) [%]	other results
39	41	31	4	CCCC(=O)c1cnn(-c2ccc(NC(=O)c3cn(CC(=O)N4CCN(C)CC4)c4ccc(C)cc34)cc2)c1C.Cl	33					solubility [4]: 760 µg/mL
29	11	17	0.8	CCCC(=O)c1cnn(-c2ccc(NC(=O)c3cn(CC(=O)N4CCN(C)CC4)c4ccc(Cl)cc34)nn2)c1C		74	75	86	92	metabolised at 20 min [7]: 4%; CLH (Hepatocyte [8]): 0.085 mL/h; Activity (Hepatocyte [9]): 43%; ED50 (Rattus norvegicus [10]): 2.75 mg/kg; inhibition (Rattus norvegicus [10]): Dose-dependent effect; Activity (Rattus norvegicus [14]): Non-toxic; Activity (Rattus norvegicus [15]): Non-toxic; Activity (Rattus norvegicus [16]): Non-toxic; Activity (Rattus norvegicus [17]): Non-toxic; Activity (Canis familiaris [18]): Non-toxic; Activity (Canis familiaris [19]): Non-toxic; Activity (Canis familiaris [20]): Non-toxic; concentration at 4 h [21]: 4.2 µM; inhibition in vivo at 30 mg/kg (Rattus norvegicus [22]): 85%; inhibition in vivo at 0.1 mg/kg (Rattus norvegicus [23]): 37%; inhibition in vivo at 0.3 mg/kg (Rattus norvegicus [24]): 63%; Ratio (Rattus norvegicus [25]): 1.3
36	14	27	1.6	CCCC(=O)c1cnn(-c2ccc(NC(=O)c3cn(CC(=O)N4CCN(C)CC4)c4ccc(Cl)cc34)cc2)c1C	50	51	53	70	86	
59	64	31	18.6	CCCC(=O)c1cnn(-c2ccc(NC(=O)c3cn(CC(=O)N(C)C)c4cc(C)c(C)cc34)cc2)c1C						solubility [26]: < 10 µg/mL
